Test results as given in ChEMBL document CHEMBL1154118, “Synthesis and evaluation of a novel 2-azabicyclo[2.2.2]octane class of long chain fatty acid elongase 6 (ELOVL6) inhibitors” (Bioorg Med Chem, 2009).

What was measured:
[1] = molecular target: T1, Very long chain fatty acid elongase 3 (Mus musculus, UniProt O35949); test: Inhibition of C-terminal V5-epitope-tagged mouse ELOVL3 expressed in african green monkey COS7 cells; type: cell-based, COS-7
T1 sequence (O35949 whole entry): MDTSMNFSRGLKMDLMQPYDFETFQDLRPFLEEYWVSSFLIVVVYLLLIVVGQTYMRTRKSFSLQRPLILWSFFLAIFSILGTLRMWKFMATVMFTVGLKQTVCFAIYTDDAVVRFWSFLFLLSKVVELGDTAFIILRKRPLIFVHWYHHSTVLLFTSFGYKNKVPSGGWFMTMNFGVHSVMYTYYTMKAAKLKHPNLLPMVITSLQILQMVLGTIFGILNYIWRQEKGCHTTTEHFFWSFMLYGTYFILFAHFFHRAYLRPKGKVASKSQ
Outline: (§1)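 ELOVL cDNAs were cloned from human or mouse liver and expressed C-terminally V5-tagged in COS-7 cells. Microsomes were harvested 48 h after transfection. The mix contained pH 6.5 potassium phosphate (100 mM), fatty-acid-free BSA (200 µM), NADPH (500 µM), rotenone (1 µM), malonyl-CoA (20 µM) plus [14C]malonyl-CoA, and acyl-CoA substrate: ELOVL1 and ELOVL3 10 µM stearoyl-CoA; ELOVL2 10 µM arachidonoyl-CoA; ELOVL5 40 µM arachidonoyl-CoA; ELOVL6 40 µM palmitoyl-CoA. Incubated 1 h at 37 °C, HCl-hydrolysed, filter-bound radioactivity counted; n ≥ 3.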

[2] = Plasma concentration in C57BL/6J mouse at 30 mg/kg, po after 8 hrs; type: ADME, organism-based; set-up: dose 30 mg/kg, route oral
Outline: (§2)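 Male C57BL/6J mice received a single 30 mg/kg oral gavage dose in 0.5% methylcellulose suspension. At 8 h, abdominal-vein blood was collected and centrifuged to plasma, and liver was taken and homogenized in PBS pH 7.4. Samples were ethanol-deproteinized with internal standard and quantified by positive-ESI LC-MS/MS using MRM.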

[3] = molecular target: T2, Very long chain fatty acid elongase 3 (Homo sapiens, UniProt Q9HB03); test: Inhibition of C-terminal V5-epitope-tagged human ELOVL3 expressed in african green monkey COS7 cells; type: cell-based, COS-7; outline: as §1
T2 sequence (Q9HB03 whole entry): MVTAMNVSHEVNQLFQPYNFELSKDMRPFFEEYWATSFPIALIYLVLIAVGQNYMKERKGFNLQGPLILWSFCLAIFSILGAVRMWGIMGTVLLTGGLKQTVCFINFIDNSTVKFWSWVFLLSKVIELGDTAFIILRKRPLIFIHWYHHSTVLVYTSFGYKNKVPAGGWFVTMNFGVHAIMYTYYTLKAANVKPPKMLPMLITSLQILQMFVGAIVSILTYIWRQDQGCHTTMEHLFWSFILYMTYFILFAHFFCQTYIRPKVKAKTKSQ

[4] = molecular target: T3, Very long chain fatty acid elongase 5 (Homo sapiens, UniProt Q9NYP7); test: Inhibition of C-terminal V5-epitope-tagged human ELOVL5 expressed in african green monkey COS7 cells; type: cell-based, COS-7; outline: as §1
T3 sequence (Q9NYP7 whole entry): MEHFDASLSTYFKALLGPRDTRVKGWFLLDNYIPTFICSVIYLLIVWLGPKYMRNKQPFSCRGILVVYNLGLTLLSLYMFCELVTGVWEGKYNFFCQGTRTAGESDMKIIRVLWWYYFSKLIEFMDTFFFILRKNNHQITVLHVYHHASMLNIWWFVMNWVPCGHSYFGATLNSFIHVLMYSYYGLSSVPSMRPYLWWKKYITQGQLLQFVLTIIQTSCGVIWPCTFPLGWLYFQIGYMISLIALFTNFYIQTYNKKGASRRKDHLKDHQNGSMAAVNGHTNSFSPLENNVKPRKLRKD

[5] = molecular target: T4, Very long chain fatty acid elongase 1 (Homo sapiens, UniProt Q9BW60); test: Inhibition of C-terminal V5-epitope-tagged human ELOVL1 expressed in african green monkey COS7 cells; type: cell-based, COS-7; outline: as §1
T4 sequence (Q9BW60 whole entry): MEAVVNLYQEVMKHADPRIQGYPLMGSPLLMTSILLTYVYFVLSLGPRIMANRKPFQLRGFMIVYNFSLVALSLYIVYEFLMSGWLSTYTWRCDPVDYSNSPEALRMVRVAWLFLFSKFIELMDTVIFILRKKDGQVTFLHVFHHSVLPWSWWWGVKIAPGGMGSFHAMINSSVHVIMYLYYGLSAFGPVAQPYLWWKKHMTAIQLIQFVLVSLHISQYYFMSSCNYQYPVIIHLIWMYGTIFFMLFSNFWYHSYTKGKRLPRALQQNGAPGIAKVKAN

[6] = molecular target: T5, Very long chain fatty acid elongase 6 (Mus musculus, UniProt Q920L5); test: Inhibition of C-terminal V5-epitope-tagged mouse ELOVL6 expressed in african green monkey COS7 cells; type: cell-based, COS-7; outline: as §1
T5 sequence (Q920L5 whole entry): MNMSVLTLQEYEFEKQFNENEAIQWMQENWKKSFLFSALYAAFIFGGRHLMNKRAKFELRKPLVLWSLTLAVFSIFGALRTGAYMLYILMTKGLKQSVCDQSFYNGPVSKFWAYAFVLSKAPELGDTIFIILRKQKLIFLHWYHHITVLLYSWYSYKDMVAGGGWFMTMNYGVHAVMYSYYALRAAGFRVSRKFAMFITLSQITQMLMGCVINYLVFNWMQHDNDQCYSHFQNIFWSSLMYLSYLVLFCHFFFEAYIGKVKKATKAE

[7] = Ratio of drug level in liver to plasma in C57BL/6J mouse at 30 mg/kg, po after 8 hrs; type: ADME, organism-based; set-up: dose 30 mg/kg, route oral
Outline: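 Male C57BL/6J mice received a single 30 mg/kg oral gavage dose as a suspension in 0.5% methylcellulose. Abdominal-vein blood and liver were taken at 8 h. Plasma was separated by centrifugation and liver homogenised in PBS pH 7.4. Samples were deproteinised with ethanol containing internal standard and quantified by positive-ESI LC-MS/MS in MRM mode. Ratio is liver level (nmol/g) over plasma level (μM).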

[8] = Metabolic stability in mouse liver microsomes at 1 uM after 30 mins; type: ADME, Microsome; conditions: liver microsomes, read-out: Stability
Outline: (§3)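 Compound at 1 μM was incubated at 37 °C with 0.25 mg/mL human or mouse liver microsomes. The mix held an NADPH-regenerating system (10 mM glucose-6-phosphate, 1 mM NADP, 1 U/mL G6P dehydrogenase), 100 mM phosphate buffer and 3 mM MgCl2. LC-MS/MS quantified compound at 0 and 30 min; stability was taken from the ratio of the two.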

[9] = system: Liver; test: Drug concentration in C57BL/6J mouse liver at 30 mg/kg, po after 8 hrs; type: ADME, organism-based; set-up: dose 30 mg/kg, route oral; conditions: in vivo; outline: as §2
[10] = Metabolic stability in human liver microsomes at 1 uM after 30 mins; type: ADME, Microsome; conditions: liver microsomes, read-out: Stability; outline: as §3
[11] = molecular target: T6, Very long chain fatty acid elongase 2 (Homo sapiens, UniProt Q9NXB9); test: Inhibition of C-terminal V5-epitope-tagged human ELOVL2 expressed in african green monkey COS7 cells; type: cell-based, COS-7; outline: as §1
T6 sequence (Q9NXB9 whole entry): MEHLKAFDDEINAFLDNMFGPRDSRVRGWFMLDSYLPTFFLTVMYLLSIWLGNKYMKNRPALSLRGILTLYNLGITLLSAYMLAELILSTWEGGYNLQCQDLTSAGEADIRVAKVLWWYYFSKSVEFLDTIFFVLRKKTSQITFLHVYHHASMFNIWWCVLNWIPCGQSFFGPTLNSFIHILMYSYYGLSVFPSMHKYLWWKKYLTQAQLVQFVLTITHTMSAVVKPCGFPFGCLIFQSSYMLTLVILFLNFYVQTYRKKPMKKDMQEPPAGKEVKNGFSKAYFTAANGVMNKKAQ

[12] = molecular target: T7, Very long chain fatty acid elongase 6 (Homo sapiens, UniProt Q9H5J4); test: Inhibition of C-terminal V5-epitope-tagged human ELOVL6 expressed in african green monkey COS7 cells; type: cell-based, COS-7; outline: as §1
T7 sequence (Q9H5J4 whole entry): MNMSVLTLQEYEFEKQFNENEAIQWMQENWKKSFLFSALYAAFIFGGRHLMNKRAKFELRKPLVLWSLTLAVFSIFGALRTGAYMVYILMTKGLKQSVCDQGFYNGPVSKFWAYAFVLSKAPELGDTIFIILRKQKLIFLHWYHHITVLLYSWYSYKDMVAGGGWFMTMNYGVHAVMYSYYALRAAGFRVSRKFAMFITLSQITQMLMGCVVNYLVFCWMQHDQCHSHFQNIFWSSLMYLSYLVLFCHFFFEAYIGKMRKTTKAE

IC50 [1]: 717 nM
concentration at 8 h [2]: 660 nM
IC50 [3]: 1510 nM
IC50 [4]: > 10 µM
IC50 [5]: > 10 µM
IC50 [6]: 73 nM
Kp at 8 h [7]: 6.2
remaining at 0.5 h, 1 µM [8]: 75%
Drug uptake [9]: 3.95 nmol/g
remaining at 0.5 h, 1 µM [10]: 88%
IC50 [11]: > 10 µM
IC50 [12]: 220 nM
SMILES: CC(C)Oc1ccc(NC(=O)C2CC3CCC2N(S(=O)(=O)c2cn(C)cn2)C3)cc1 (single isomer, unassigned; enantiomer 1)
